≈ marks a conversion by molar mass, not a printed value.
Key:
[1] = test system: Candida albicans; assay: Inhibition of cell adhesion of Candida albicans ATCC 90028 to African green monkey Vero cells at 16 ug/ml relative to untreated control; assay type: functional; settings: ATCC 90028, Vero
[2] = test system: Vero; assay: Cytotoxicity in African green monkey Vero cells up to 64 ug/ml incubated for 3 to 18 hrs by XTT assay; assay type: cell-based; settings: chlorocebus sabaeus
[3] = test system: MCF7; assay: Antiproliferative activity against human MCF7 cells assessed as cell viability at 200 uM after 72 hrs by MTT assay; assay type: functional; settings: MCF7, 72 h, read-out: Activity
Outline: (§1)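 MTT viability assay in CCRF-CEM and MCF-7 cells after 72 h exposure at 25, 50, 100 and 200 µM. Results are relative to control cells without inhibitor in 0.5% DMSO. Done in triplicate; values are means ± SD of three independent experiments.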

[4] = test system: CCRF-CEM; assay: Antiproliferative activity against human CCRF-CEM cells assessed as cell viability at 100 uM after 72 hrs by MTT assay; assay type: functional; settings: read-out: Activity; outline: as §1
[5] = test system: Candida albicans; assay: Growth inhibition of Candida albicans ATCC 90028 at 1 ug/ml incubated for 4 hrs at 35 degC by broth microdilution method relative to control; assay type: functional; settings: ATCC 90028, 4 h, read-out: GI
[6] = test system: Candida albicans; assay: Growth inhibition of Candida albicans ATCC 90028 at 0.0313 ug/ml incubated for 18 hrs at 35 degC by broth microdilution method relative to control; assay type: functional; settings: ATCC 90028, 18 h, read-out: GI
[7] = test system: Vero; assay: Cytotoxicity in African green monkey Vero cells at 256 ug/ml incubated for 3 to 18 hrs by XTT assay; assay type: cell-based; settings: chlorocebus sabaeus
[8] = test system: Candida albicans; assay: Growth inhibition of Candida albicans ATCC 90028 at 0.0313 ug/ml incubated for 4 hrs at 35 degC by broth microdilution method relative to control; assay type: functional; settings: ATCC 90028, 4 h, read-out: GI
[9] = test system: CCRF-CEM; assay: Antiproliferative activity against human CCRF-CEM cells assessed as cell viability at 50 uM after 72 hrs by MTT assay; assay type: functional; settings: read-out: Activity; outline: as §1
[10] = test system: Candida albicans; assay: Growth inhibition of Candida albicans ATCC 90028 at 0.0625 ug/ml incubated for 18 hrs at 35 degC by broth microdilution method relative to control; assay type: functional; settings: ATCC 90028, 18 h, read-out: GI
[11] = test system: MCF7; assay: Antiproliferative activity against human MCF7 cells after 72 hrs by MTT assay; assay type: functional, cell-based; settings: MCF7, 72 h
Outline: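 EC50 was derived from a repeat 72 h MTT assay in CCRF-CEM or MCF-7 cells. It is the concentration killing 50% of tumour cells compared with control cells incubated without inhibitor in 0.5% DMSO.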

[12] = test system: MCF7; assay: Antiproliferative activity against human MCF7 cells assessed as cell viability at 50 uM after 72 hrs by MTT assay; assay type: functional; settings: MCF7, 72 h, read-out: Activity; outline: as §1
[13] = test system: Candida albicans; assay: Growth inhibition of Candida albicans ATCC 90028 at 1 ug/ml incubated for 18 hrs at 35 degC by broth microdilution method relative to control; assay type: functional; settings: ATCC 90028, 18 h, read-out: GI
[14] = test system: CCRF-CEM; assay: Antiproliferative activity against human CCRF-CEM cells assessed as cell viability at 200 uM after 72 hrs by MTT assay; assay type: functional; settings: read-out: Activity; outline: as §1
[15] = test system: Candida albicans; assay: Inhibition of cell adhesion of Candida albicans ATCC 90028 to African green monkey Vero cells at 2 ug/ml relative to untreated control; assay type: functional; settings: ATCC 90028, Vero
[16] = test system: Candida albicans; assay: Growth inhibition of Candida albicans ATCC 90028 at 16 ug/ml incubated for 48 hrs at 35 degC by broth microdilution method relative to control; assay type: functional; settings: ATCC 90028, 48 h, read-out: GI
[17] = test system: Candida albicans; assay: Growth inhibition of Candida albicans ATCC 90028 at 4 uM incubated for 48 hrs at 35 degC by broth microdilution method relative to control; assay type: functional; settings: ATCC 90028, 48 h
[18] = test system: Candida albicans; assay: Growth inhibition of Candida albicans ATCC 90028 at 0.125 ug/ml incubated for 18 hrs at 35 degC by broth microdilution method relative to control; assay type: functional; settings: ATCC 90028, 18 h, read-out: GI
[19] = test system: Candida albicans; assay: Antifungal activity against Candida albicans ATCC 90028 assessed as reduction in cell viability at 1022.5 to 0.06 uM after 48 hrs in presence of ergosterol by XTT assay; assay type: functional; settings: ATCC 90028, 48 h
[20] = test system: Candida albicans; assay: Fungicidal activity against Candida albicans ATCC 90028 assessed as drug level causing 3 fold reduction in bacterial count after 48 hrs at 35 degC; assay type: functional; settings: ATCC 90028, 48 h
[21] = test system: Candida albicans; assay: Growth inhibition of Candida albicans ATCC 90028 at 8 ug/ml incubated for 18 hrs at 35 degC by broth microdilution method relative to control; assay type: functional; settings: ATCC 90028, 18 h, read-out: GI
[22] = test system: Candida albicans; assay: Growth inhibition of Candida albicans ATCC 90028 at 2 ug/ml incubated for 4 hrs at 35 degC by broth microdilution method relative to control; assay type: functional; settings: ATCC 90028, 4 h, read-out: GI
[23] = test system: Candida albicans; assay: Growth inhibition of Candida albicans ATCC 90028 at 16 ug/ml incubated for 18 hrs at 35 degC by broth microdilution method relative to control; assay type: functional; settings: ATCC 90028, 18 h, read-out: GI
[24] = test system: Candida albicans; assay: Inhibition of cell adhesion of Candida albicans ATCC 90028 to African green monkey Vero cells at 0.0625 ug/ml relative to untreated control; assay type: functional; settings: ATCC 90028, Vero
[25] = test system: MCF7; assay: Antiproliferative activity against human MCF7 cells assessed as cell viability at 25 uM after 72 hrs by MTT assay; assay type: functional; settings: MCF7, 72 h, read-out: Activity; outline: as §1
[26] = Toxicity in Galleria mellonella larvae infected with Candida albicans ATCC 90028 infected with 20 uM compound pre-treated cell suspensions assessed as survival incubated in dark for 144 hrs at 30 degC and measured every 24 hrs; assay type: organism-based; settings: in vivo
[27] = test system: MCF7; assay: Antiproliferative activity against human MCF7 cells assessed as cell viability at 100 uM after 72 hrs by MTT assay; assay type: functional; settings: MCF7, 72 h, read-out: Activity; outline: as §1
[28] = test system: CCRF-CEM; assay: Antiproliferative activity against human CCRF-CEM cells assessed as cell viability at 25 uM after 72 hrs by MTT assay; assay type: functional; settings: read-out: Activity; outline: as §1
[29] = test system: Candida albicans; assay: Growth inhibition of Candida albicans ATCC 90028 at 0.5 ug/ml incubated for 4 hrs at 35 degC by broth microdilution method relative to control; assay type: functional; settings: ATCC 90028, 4 h, read-out: GI
[30] = test system: Candida albicans; assay: Growth inhibition of Candida albicans ATCC 90028 at 0.25 ug/ml incubated for 4 hrs at 35 degC by broth microdilution method relative to control; assay type: functional; settings: ATCC 90028, 4 h, read-out: GI
[31] = test system: Candida albicans; assay: Growth inhibition of Candida albicans ATCC 90028 at 0.5 ug/ml incubated for 18 hrs at 35 degC by broth microdilution method relative to control; assay type: functional; settings: ATCC 90028, 18 h, read-out: GI
[32] = test system: Candida albicans; assay: Growth inhibition of Candida albicans ATCC 90028 at 8 ug/ml incubated for 48 hrs at 35 degC by broth microdilution method relative to control; assay type: functional; settings: ATCC 90028, 48 h, read-out: GI
[33] = Toxicity in Galleria mellonella larvae infected with Candida albicans ATCC 90028 infected with 31 uM compound pre-treated cell suspensions assessed as survival incubated in dark for 144 hrs at 30 degC and measured every 24 hrs; assay type: organism-based; settings: in vivo
[34] = test system: Candida albicans; assay: Growth inhibition of Candida albicans ATCC 90028 at 2 ug/ml incubated for 18 hrs at 35 degC by broth microdilution method relative to control; assay type: functional; settings: ATCC 90028, 18 h, read-out: GI
[35] = test system: Candida albicans; assay: Growth inhibition of Candida albicans ATCC 90028 at 4 ug/ml incubated for 18 hrs at 35 degC by broth microdilution method relative to control; assay type: functional; settings: ATCC 90028, 18 h, read-out: GI
[36] = test system: Candida albicans; assay: Growth inhibition of Candida albicans ATCC 90028 at 0.25 ug/ml incubated for 18 hrs at 35 degC by broth microdilution method relative to control; assay type: functional; settings: ATCC 90028, 18 h, read-out: GI
[37] = test system: Candida albicans; assay: Growth inhibition of Candida albicans ATCC 90028 at 8 ug/ml incubated for 4 hrs at 35 degC by broth microdilution method relative to control; assay type: functional; settings: ATCC 90028, 4 h, read-out: GI

SMILES	inhibition at 16 µg/mL [1]	Activity [2]	viability at 200 µM [3]	viability at 100 µM [4]	inhibition of growth at 1 µg/mL [5]	inhibition of growth at 0.0313 µg/mL [6]	Activity [7]	inhibition of growth at 0.0313 µg/mL [8]	viability at 50 µM [9]	inhibition of growth at 0.0625 µg/mL [10]	EC50 [11]	viability at 50 µM [12]	inhibition of growth at 1 µg/mL [13]	viability at 200 µM [14]	inhibition at 2 µg/mL [15]	inhibition of growth at 16 µg/mL [16]	MIC [17]	inhibition of growth at 0.125 µg/mL [18]	MIC [19]	MFC [20]	further results
CC(Cn1cnc2c1c(=O)n(C)c(=O)n2C)OCc1cn(CCCn2nc3c(Br)c(Br)c(Br)c(Br)c3n2)nn1 (centres undefined)	100%	Non-Toxic	53.7%	0%	99.1%	99.1%	Toxic	99.1%	0%	99.2%	80 µM	59.8%	99.4%	0%	89%	100%	10 µM (≈ 7.94 µg/mL)	99.1%	8 µM	5 µM (≈ 3.97 µg/mL)	inhibition of growth at 8 µg/mL [21]: 100%; inhibition of growth at 2 µg/mL [22]: 99.1%; inhibition of growth at 16 µg/mL [23]: 100%; inhibition at 0.0625 µg/mL [24]: 89%; viability at 25 µM [25]: 58.3%; survival at 24 h, 20 µM [26]: 90 to 100%; viability at 100 µM [27]: 59.1%; viability at 25 µM [28]: 0%; inhibition of growth at 0.5 µg/mL [29]: 99.1%; inhibition of growth at 0.25 µg/mL [30]: 99.1%; inhibition of growth at 0.5 µg/mL [31]: 99.2%; inhibition of growth at 8 µg/mL [32]: 99.9%; survival at 24 h, 31 µM [33]: 90 to 100%; inhibition of growth at 2 µg/mL [34]: 99.9%; inhibition of growth at 4 µg/mL [35]: 100%; inhibition of growth at 0.25 µg/mL [36]: 99.4%; inhibition of growth at 8 µg/mL [37]: 99.1%
CC(CN1c2ccccc2Sc2ccccc21)OC(=O)OC(C)Cn1cnc2c1c(=O)n(C)c(=O)n2C (centres undefined)	100%	Non-Toxic	20.8%	0%	99.5%	99.6%	Toxic	99.2%	7.9%	99.7%	80 µM	38.3%	100%	0%	89%	100%	4 µM (≈ 2.09 µg/mL)	99.9%	38 µM	15 µM (≈ 7.82 µg/mL)	inhibition of growth at 8 µg/mL [21]: 100%; inhibition of growth at 2 µg/mL [22]: 99.5%; inhibition of growth at 16 µg/mL [23]: 100%; inhibition at 0.0625 µg/mL [24]: 89%; viability at 25 µM [25]: 58.8%; survival at 24 h, 20 µM [26]: 90 to 100%; viability at 100 µM [27]: 27.1%; viability at 25 µM [28]: 22.1%; inhibition of growth at 0.5 µg/mL [29]: 99.1%; inhibition of growth at 0.25 µg/mL [30]: 99%; inhibition of growth at 0.5 µg/mL [31]: 99.9%; inhibition of growth at 8 µg/mL [32]: 100%; survival at 24 h, 31 µM [33]: 90 to 100%; inhibition of growth at 2 µg/mL [34]: 100%; inhibition of growth at 4 µg/mL [35]: 100%; inhibition of growth at 0.25 µg/mL [36]: 99.9%; inhibition of growth at 8 µg/mL [37]: 100%

Reference: ChEMBL document CHEMBL4229342, “Synthesis of novel proxyphylline derivatives with dual Anti-Candida albicans and anticancer activity” (Eur J Med Chem, 2018)
